# Source: ChEMBL document CHEMBL1124821, “Design of an antithrombotic-antihypertensive agent (Wy 27569). Synthesis and evaluation of a series of 2-heteroaryl-substituted dihydropyridines” (J Med Chem, 1990)
# pIC50: −log10 of the molar value. Where “and” joins values, the source holds several entries; their conditions need not be identical. Identical values can stand only once.
# What was measured:
# [1] = target: Thromboxane-A synthase (Oryctolagus cuniculus); assay: Inhibition of Thromboxane A2 synthase in rabbit platelets in vitro
# Rattus norvegicus [2] = assay: Reduction in blood pressure of rats, 2 hr after 0.03 mmol/kg p.o. administration; assay type: functional
# In short: (§1)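 Female SHR (250–300 g) kept in 37 °C constant-temperature housing; systolic pressure measured by tail-cuff with a pneumatic pulse transducer. Rats below 155 mmHg discarded. Groups of four given a single oral dose in 0.5% (hydroxypropyl)methylcellulose–0.9% saline (10 mL/kg) or vehicle alone; pressure recorded before dosing and at 2, 6 and 24 h. Analysed by analysis of variance.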
# Rattus norvegicus [3] = assay: The compound was tested for reducing blood pressure in rats after 6 hours of 0.03 mmol/kg oral administration.; assay type: functional
# In short: as §1
# Rattus norvegicus [4] = assay: The compound was tested for plasma levels of 6-KPGF1alpha in rats after 2 hr following dose 0.3(mg/kg) in oral administration; assay type: functional, organism-based
# In short: (§2)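 Female normotensive rats killed by CO₂ asphyxiation 2 h after oral dosing with compound or vehicle (n = 10–13 per group). Blood taken from the posterior vena cava with 1% EDTA, centrifuged at once (10000g, 10 min), and plasma stored at –30 °C. TXB₂ and 6-KPGF1α measured by radioimmunoassay, in pg/mL, mean ± SEM. p < 0.05 versus controls taken as significant.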
# Homo sapiens [5] = organism: Homo sapiens; assay: The compound was tested for effects of compound on 6-KPGF1alpha production at molar concentration of 10e-5 in human platelet rich plasma; assay type: functional
# Homo sapiens [6] = organism: Homo sapiens; assay: The compound was tested for effects of compound on TXB2 production at different molar concentration of 10e-4 in human platelet rich plasma; assay type: functional
# Rattus norvegicus [7] = assay: The compound was tested for plasma levels of TXB2 in rats after 2 hr following dose 3(mg/kg) in oral administration (P<0.05); assay type: functional, organism-based
# In short: as §2
# Homo sapiens [8] = organism: Homo sapiens; assay: The compound was tested for effects of compound on TXB2 production at different molar concentration of 10e-3 in human platelet rich plasma; assay type: functional
# Rattus norvegicus [9] = assay: The compound was tested for reducing blood pressure in rats after 6 hours of 0.03 mmol/kg oral administration; assay type: functional
# In short: as §1
# Rattus norvegicus [10] = assay: The compound was tested for reducing blood pressure in rats after 2 hours of 0.03 mmol/kg oral administration; assay type: functional
# In short: as §1
# Rattus norvegicus [11] = assay: The compound was tested for plasma levels of TXB2 in rats after 2 hr following dose 10(mg/kg) in oral administration; assay type: functional, organism-based
# In short: as §2
# Rattus norvegicus [12] = assay: The compound was tested for plasma levels of 6-KPGF1alpha in rats after 2 hr following dose 3(mg/kg) in oral administration; assay type: functional, organism-based
# In short: as §2
# Rattus norvegicus [13] = assay: The compound was tested for plasma levels of 6-KPGF1alpha in rats after 2 hr following dose 10(mg/kg) in oral administration.; assay type: functional, organism-based
# In short: as §2
# Homo sapiens [14] = organism: Homo sapiens; assay: The compound was tested for effects of compound on TXB2 production at molar concentration of 10e-5 in human platelet rich plasma; assay type: functional
# Homo sapiens [15] = organism: Homo sapiens; assay: The compound was tested for effects of compound on 6-KPGF1alpha production at molar concentration of 10e-6 in human platelet rich plasma; assay type: functional
# Homo sapiens [16] = organism: Homo sapiens; assay: The compound was tested for effects of compound on TXB2 production at molar concentration of 10e-7 in human platelet rich plasma; assay type: functional
# Rattus norvegicus [17] = assay: The compound was tested for reducing blood pressure in rats after 2 hours of 0.003 mmol/kg oral administration; assay type: functional
# In short: as §1
# Homo sapiens [18] = organism: Homo sapiens; assay: The compound was tested for effects of compound on 6-KPGF1alpha production at molar concentration of 10e-7 in human platelet rich plasma; assay type: functional
# Homo sapiens [19] = organism: Homo sapiens; assay: The compound was tested for effects of compound on 6-KPGF1alpha production at molar concentration of 10e-4 in human platelet rich plasma; assay type: functional
# Rattus norvegicus [20] = assay: The compound was tested for plasma levels of TXB2 in rats after 2 hr following dose 0.3(mg/kg) in oral administration; assay type: functional, organism-based
# In short: as §2
# Rattus norvegicus [21] = assay: The compound was tested for plasma levels of TXB2 in rats after 2 hr following dose 1(mg/kg) in oral administration; assay type: functional, organism-based
# In short: as §2
# Homo sapiens [22] = organism: Homo sapiens; assay: The compound was tested for effects of compound on 6-KPGF1alpha production at molar concentration of 10e-3 in human platelet rich plasma; assay type: functional
# Homo sapiens [23] = organism: Homo sapiens; assay: The compound was tested for effects of compound on TXB2 production at molar concentration of 10e-6 in human platelet rich plasma; assay type: functional
# Homo sapiens [24] = organism: Homo sapiens; assay: The compound was tested for effects of compound on TXB2 production at molar concentration of 10e-3 in human platelet rich plasma; assay type: functional
# Rattus norvegicus [25] = assay: The compound was tested for plasma levels of TXB2 in rats after 2 hr following dose 3(mg/kg) in oral administration.; assay type: functional, organism-based
# In short: as §2
# Rattus norvegicus [26] = assay: The compound was tested for plasma levels of TXB2 in rats after 2 hr following dose 3(mg/kg) in oral administration. (p<0.05); assay type: functional, organism-based
# In short: as §2
# Rattus norvegicus [27] = assay: The compound was tested for plasma levels of TXB2 in rats after 2 hr following dose 10(mg/kg) in oral administration.; assay type: functional, organism-based
# In short: as §2
# Homo sapiens [28] = organism: Homo sapiens; assay: The compound was tested for effects of compound on TXB2 production at molar concentration of 10e-4 in human platelet rich plasma; assay type: functional
# Homo sapiens [29] = organism: Homo sapiens; assay: The compound was tested for effects of compound on TXB2 production at different molar concentration of 10e-5 in human platelet rich plasma; assay type: functional
# Homo sapiens [30] = organism: Homo sapiens; assay: The compound was tested for effects of compound on TXB2 production at different molar concentration of 10e-7 in human platelet rich plasma; assay type: functional
# Rattus norvegicus [31] = assay: The compound was tested for plasma levels of 6-KPGF1alpha in rats after 2 hr following dose 3(mg/kg) in oral administration. (p<0.05); assay type: functional, organism-based
# In short: as §2
# Homo sapiens [32] = organism: Homo sapiens; assay: The compound was tested for effects of compound on TXB2 production at different molar concentration of 10e-6 in human platelet rich plasma; assay type: functional
# Rattus norvegicus [33] = assay: The compound was tested for reducing blood pressure in rats after 2 hours of 0.003 mmol/kg oral administration.; assay type: functional
# In short: as §1
# Rattus norvegicus [34] = assay: The compound was tested for reducing blood pressure in rats after 6 hours of 0.003 mmol/kg oral administration.; assay type: functional
# In short: as §1
compound,measurement,setting,value
CCO/C(O)=C1\C(Cn2ccnc2)=NC(C)=C(C(=O)OC)C1c1ccccc1Cl (stereo unspecified),pIC50,[1],6.30
same,Decrease in blood pressure,Rattus norvegicus [2],31%
same,Decrease in blood pressure,Rattus norvegicus [3],15%
CCO/C(O)=C1\C(Cn2ccnc2)=NC(C)=C(C(=O)OC(C)C)C1c1cccc([N+](=O)[O-])c1.Cl (stereo unspecified),Decrease in blood pressure,Rattus norvegicus [2],21%
same,Decrease in blood pressure,Rattus norvegicus [3],19%
CCO/C(O)=C1\C(Cn2ccnc2)=NC(Cn2ccnc2)=C(C(=O)OC)C1c1cccc([N+](=O)[O-])c1 (stereo unspecified),pIC50,[1],6.22
CCO/C(O)=C1\C(Cn2ccnc2)=NC(C)=C(C(=O)OC)C1c1cccc([N+](=O)[O-])c1.Cl (stereo unspecified),Plasma level,Rattus norvegicus [4],22 pg/mL
same,Production,Homo sapiens [5],119%
same,Production,Homo sapiens [6],10%
same,Plasma level,Rattus norvegicus [7],330 pg/mL
same,Production,Homo sapiens [8],0%
same,Decrease in blood pressure,Rattus norvegicus [9],38% and 28%
same,Decrease in blood pressure,Rattus norvegicus [10],51%
same,Plasma level,Rattus norvegicus [11],280 pg/mL
same,Plasma level,Rattus norvegicus [12],68 pg/mL
same,Plasma level,Rattus norvegicus [13],94 pg/mL
same,Production,Homo sapiens [14],43%
same,Production,Homo sapiens [15],112%
same,Production,Homo sapiens [16],92%
same,Decrease in blood pressure,Rattus norvegicus [17],34%
same,Production,Homo sapiens [18],100%
same,Production,Homo sapiens [19],431%
same,Plasma level,Rattus norvegicus [20],484 pg/mL
same,Plasma level,Rattus norvegicus [21],402 pg/mL
same,Production,Homo sapiens [22],460%
same,Production,Homo sapiens [23],67%
CCOC(=O)C1=C(CCn2ccnc2)N=C(CCn2ccnc2)/C(=C(/O)OCC)C1c1cccc([N+](=O)[O-])c1 (stereo unspecified),pIC50,[1],5.28
CCO/C(O)=C1\C(COCCc2cccnc2)=NC(C)=C(C(=O)OC)C1c1cccc([N+](=O)[O-])c1.Cl (stereo unspecified),Decrease in blood pressure,Rattus norvegicus [2],40%
COC(=O)C1=C(C)N=C(Cn2ccnc2)/C(=C(/O)OC)C1c1cccc([N+](=O)[O-])c1.Cl (stereo unspecified),Decrease in blood pressure,Rattus norvegicus [2],42%
same,Decrease in blood pressure,Rattus norvegicus [3],27%
O=C(O)c1ccc(OCCn2ccnc2)cc1 [DAZOXIBEN],Production,Homo sapiens [5],603%
same,Production,Homo sapiens [24],2%
same,Plasma level,Rattus norvegicus [25],384 pg/mL
same,Production,Homo sapiens [14],21%
same,Production,Homo sapiens [15],463%
same,Plasma level,Rattus norvegicus [26],384 pg/mL
same,Production,Homo sapiens [16],97.5%
same,Production,Homo sapiens [18],115%
same,Production,Homo sapiens [19],460%
same,Plasma level,Rattus norvegicus [27],270 pg/mL and 202 pg/mL
same,Production,Homo sapiens [28],5%
same,Production,Homo sapiens [22],345%
same,Production,Homo sapiens [23],69%
CCOC(=O)C1=C(C)NC(C)=C(C(=O)OC)C1c1cccc([N+](=O)[O-])c1 (stereo unspecified) [NITRENDIPINE],Production,Homo sapiens [5],136%
same,Production,Homo sapiens [6],40%
same,Production,Homo sapiens [8],35%
same,Production,Homo sapiens [29],81%
same,Production,Homo sapiens [30],87%
same,Plasma concentration,Rattus norvegicus [13],60 pg/mL
same,Plasma concentration,Rattus norvegicus [25],564 pg/mL
same,Decrease in blood pressure,Rattus norvegicus [2],33%
same,Plasma concentration,Rattus norvegicus [31],62 pg/mL
same,Production,Homo sapiens [15],113%
same,Production,Homo sapiens [32],84%
same,Production,Homo sapiens [18],112%
same,Production,Homo sapiens [19],121%
same,Plasma concentration,Rattus norvegicus [27],562 pg/mL
same,Production,Homo sapiens [22],96%
CCO/C(O)=C1\C(Cn2ccnc2)=NC(C)=C(C(=O)OC)C1c1ccccc1[N+](=O)[O-] (stereo unspecified),Decrease in blood pressure,Rattus norvegicus [33],44%
same,Decrease in blood pressure,Rattus norvegicus [2],59%
same,Decrease in blood pressure,Rattus norvegicus [3],56%
same,Decrease in blood pressure,Rattus norvegicus [34],14%
CCO/C(O)=C1\C(Cn2ccnc2)=NC(C)=C(C(=O)OC)C1c1ccccc1OC(F)F (stereo unspecified),Decrease in blood pressure,Rattus norvegicus [2],55% and 48%
Br.CCO/C(O)=C1\C(Cn2ccnc2)=NC(C)=C(C(=O)OC)C1c1c(F)cccc1Cl (stereo unspecified),pIC50,[1],4.71
same,Decrease in blood pressure,Rattus norvegicus [2],48% and 35%
CCO/C(O)=C1\C(C)=NC(Cn2ccnc2)=C(C(=O)OC)C1c1cccc(C(F)(F)F)c1Cl (stereo unspecified),pIC50,[1],3.90
same,Decrease in blood pressure,Rattus norvegicus [2],16%
CCOC(=O)C1=C(COc2cccnc2)NC(C)=C(C(=O)OC)C1c1cccc([N+](=O)[O-])c1.Cl (stereo unspecified),Decrease in blood pressure,Rattus norvegicus [2],40%
CCO/C(O)=C1\C(C)=NC(Cn2ccnc2)=C(C(=O)OC)C1c1cccc([N+](=O)[O-])c1 (stereo unspecified),pIC50,[1],5.66
CCO/C(O)=C1\C(C)=NC(Cn2ccnc2)=C(C(=O)OC)C1c1ccccc1OC(F)F (stereo unspecified),pIC50,[1],4.60
same,Decrease in blood pressure,Rattus norvegicus [2],48%
same,Decrease in blood pressure,Rattus norvegicus [3],31%
CCO/C(O)=C1\C(COCc2cccnc2)=NC(C)=C(C(=O)OC)C1c1cccc([N+](=O)[O-])c1.Cl (stereo unspecified),Decrease in blood pressure,Rattus norvegicus [2],18%
CCO/C(O)=C1\C(Cn2ccnc2)=NC(C)=C(C(=O)OC)C1c1cccc(C(F)(F)F)c1Cl (stereo unspecified),Decrease in blood pressure,Rattus norvegicus [33],16%
same,Decrease in blood pressure,Rattus norvegicus [2],60%
same,Decrease in blood pressure,Rattus norvegicus [3],52%
CCOC(=O)C1=C(C)N=C(CCn2ccnc2)/C(=C(/O)OCC)C1c1ccccc1[N+](=O)[O-].O=C(O)/C=C\C(=O)O (stereo unspecified),pIC50,[1],5.64
same,Decrease in blood pressure,Rattus norvegicus [2],44%
CCO/C(O)=C1\C(COCCn2ccnc2)=NC(C)=C(C(=O)OC)C1c1cccc([N+](=O)[O-])c1.Cl (stereo unspecified),Decrease in blood pressure,Rattus norvegicus [9],42%
same,Decrease in blood pressure,Rattus norvegicus [2],56%
CCO/C(O)=C1\C(Cn2ccnc2)=NC(C)=C(C(=O)OC)C1c1cccc(Cl)c1Cl (stereo unspecified),Decrease in blood pressure,Rattus norvegicus [33],40%
same,Decrease in blood pressure,Rattus norvegicus [2],54%
same,Decrease in blood pressure,Rattus norvegicus [3],49%
same,Decrease in blood pressure,Rattus norvegicus [34],20%
CCOC(=O)C1=C(C)N=C(Cn2ccnc2)/C(=C(/O)OCC)C1c1cccc([N+](=O)[O-])c1.Cl (stereo unspecified),Decrease in blood pressure,Rattus norvegicus [2],47%
same,Decrease in blood pressure,Rattus norvegicus [3],13%
